Most compounds without a hit are left out; they make up all but 0.58% or so of the library.
miR-122 sensor: miR-122 inhibition in Huh7 cells; Huh7 miR-122 Renilla luciferase sensor, 48 h; neutral wells = 0, positive control = 100; 0.3% of 340,000 active; activation (reporter increase), % at 12.5 µM;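 active means mean replicate activation score at least 90 and every replicate individually at or above 90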;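 further: higher luciferase means less miR-122 activity so hits act as miR-122 inhibitors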
PDI inh: blocks human protein disulfide isomerase activity; PDI insulin aggregation turbidity, A650, 90 min; inhibition, % at 10 µM; AID 588391; 0.052% of 350,000 active; P07237;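 active means mean inhibition across replicates of 30% or more, whatever share of single replicates reach that level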
Target sequence (P07237 whole entry, looked up): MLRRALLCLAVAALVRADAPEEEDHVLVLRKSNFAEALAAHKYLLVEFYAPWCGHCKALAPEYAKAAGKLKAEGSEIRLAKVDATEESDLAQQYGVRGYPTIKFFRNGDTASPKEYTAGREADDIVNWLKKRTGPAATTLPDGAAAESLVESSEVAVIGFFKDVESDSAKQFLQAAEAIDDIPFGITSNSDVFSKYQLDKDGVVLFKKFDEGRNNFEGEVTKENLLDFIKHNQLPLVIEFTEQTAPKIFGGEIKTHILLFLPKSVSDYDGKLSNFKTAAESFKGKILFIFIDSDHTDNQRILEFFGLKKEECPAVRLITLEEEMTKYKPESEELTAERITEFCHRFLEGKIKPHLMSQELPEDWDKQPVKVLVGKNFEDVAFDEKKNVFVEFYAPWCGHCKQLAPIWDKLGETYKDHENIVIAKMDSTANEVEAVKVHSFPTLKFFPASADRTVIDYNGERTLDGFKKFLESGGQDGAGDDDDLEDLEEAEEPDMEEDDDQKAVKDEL
Cneo AK release: causes C. neoformans cell lysis; 0.2% of 360,000 active; lysis activity, % at 15 µM; AID 651654; adenylate kinase release luminescence, 4 h; normalised: neutral wells 0, clomiphene wells 100;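 active means mean lysis activity across replicates of at least 80%, whatever share of replicates individually reach that level; inactive means mean lysis activity below 80%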
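read-out = cell lysis signal | test system = log-phase Cryptococcus neoformans yeast cells | input = cells at 5 × 10^6 per mL | medium = fresh YPD growth medium | signal = luminescent adenylate kinase detection reagent | timing = 4 h at 37 °C static, read 1 h later | dosing = single dose | controls = Clomiphene as positive lysis control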
ERp5 inh: ERp5 (human) disulfide isomerase inhibition. 0.05% of 350,000 active. ERp5 insulin aggregation, absorbance 650 nm, 90 min. Q15084. AID 651711. inhibition, % at 9.99 µM;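 active means mean replicate inhibition above about 25%, with every replicate also reaching it, limit read from the data, passing the limit was not always enough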
PglD DTNB: inhibitors of Campylobacter jejuni PglD acetyltransferase; purified PglD enzyme, DTNB colorimetric CoA detection; inhibition, % at 12.5 µM; 0.098% of 360,000 active; AID 602405; in the data active means inhibition above about 16%, passing the limit was not always enough
PvdQ inh: P. aeruginosa PvdQ acylase inhibition; purified PvdQ acylase, fluorescence plate reader; inhibition, % at 10 µM; 0.063% of 340,000 active; AID 488965; in the data active means inhibition above about 30%, passing the limit was not always enough;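 further: 0% = vehicle neutral wells and 100% = reference inhibitor wells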
Starred values were filed as active, the others as inactive; . = not tested or not shown; [ ] = dose if it differs, or a comment.

SMILES | miR-122 sensor | PDI inh | Cneo AK release | ERp5 inh | PglD DTNB | PvdQ inh
CC(=O)N1[C@H](CNC(=O)C2CC2)[C@@H](c2ccc(-c3ccccc3)cc2)[C@@H]1CO | 200*[16.7 µM] | . | 15 | 1 | 4 | .
C[C@@H]1CN([C@H](C)CO)C(=O)Cc2cc(N(C)C)ccc2O[C@H]1CN(C)C(=O)Nc1ccc(C(F)(F)F)cc1 | 4[16.7 µM] | . | -9 | 5 | 0 | .
CO[C@@H]1CN(C)C(=O)c2ccc(NC(=O)Nc3ccccc3F)cc2OC[C@@H](C)NC[C@@H]1C | -15[16.7 µM] | . | -3 | 1 | 0 | .
O=C(c1ccc(Br)cc1)c1cc([N+](=O)[O-])ccc1N1CCCCC1 | 185* | 25 | 0 | . | -1 | -3
C=C/C=C/[C@@H]1C(=C)CN2[C@H]1[C@H](Cc1ccccc1)OC(=O)[C@@H]2Cc1ccccc1 | . | . | 3 | 2 | 0 | .
Cc1ccc(S(=O)(=O)Nc2ccc3c(c2)CC(=O)N([C@H](C)CO)C[C@@H](C)[C@@H](CN(C)Cc2ccccc2)O3)cc1 | -9[16.7 µM] | . | 0 | 3 | -1 | .
CO[C@@H]1CN(C)C(=O)c2ccc(NS(C)(=O)=O)cc2OC[C@@H](C)N(C(=O)C2CCOCC2)C[C@H]1C | -4[16.7 µM] | . | 49 | -6 | 18* | .
O=S1(=O)c2ccc(Br)cc2N2CCC[C@@H]2CN1Cc1ccc(Cl)cc1 | 7 | -3 | 2 | -6 | -2 | -8
CC(C)NC(=O)N[C@H]1CC[C@@H](CCNC(=O)C2CCC2)O[C@H]1CO | -11[16.7 µM] | . | -3 | -3 | -2 | .
CN=C1S/C(=C\c2ccc(SC)cc2)C(=O)N1C | -2 | -3 | -1 | 4 | -1 | 48*
O=C(Nc1ccc(S(=O)(=O)NC2CCCCC2)cc1)c1ccco1 | 69 | 1 | 1 | -2 | 9 | -4
CO[C@@H]1CN(C)C(=O)c2ccc(NC(=O)Nc3ccccc3F)cc2OC[C@H](C)NC[C@@H]1C | 2[16.7 µM] | . | -4 | 3 | -4 | .
C[C@H]1CN([C@@H](C)CO)C(=O)c2cccc(NC(=O)NC3CCCCC3)c2O[C@H]1CN(C)Cc1ccc(C(F)(F)F)cc1 | 72[16.7 µM] | . | -1 | 9 | 3 | .
COc1ccc([Si](C)(C)[C@H]2[C@H](CCn3cc([C@H](O)c4ccccc4)nn3)O[C@@]3(C(=O)N(Cc4cccc(N5CCOC5=O)c4)c4ccccc43)[C@@H]2C)cc1 | . | . | -8 | -1 | -1 | .
CO[C@H]1CC[C@H]2CCOc3c(C#N)cccc3C(=O)N(C)C[C@@H](C)C(=O)N(C)C[C@H]1O2 | . | . | 88* | -2 | 6 | .
Cc1cc(NC(=O)c2c(F)c(F)c(F)c(F)c2F)no1 | -4 | -6 | 3 | . | 3 | 63*
C[C@@H]1O[C@@H](O[C@H]2[C@H](O)[C@@H](O)[C@H](Oc3c(-c4ccc(O)c(O)c4)oc4cc(O)cc(O)c4c3=O)O[C@@H]2CO)[C@H](O)[C@H](O)[C@H]1O | . | 67* | 2 | -7 | -2 | -8
CC(C)NC(=O)Nc1ccc2c(c1)C(=O)N([C@H](C)CO)C[C@H](C)[C@@H](CN(C)C(=O)NC(C)C)OCCCC[C@H](C)O2 | 28[16.7 µM] | . | 113* | 1 | 0 | .
COc1cccc(-c2cnc(C(O)c3ccccc3)[nH]2)c1 (configuration not stated) | 0 | 2 | -2 | 0 | 1 | .
Cc1ccc(S(=O)(=O)NC2CCCCC2)cc1 | 60 | . | 2 | 3 | 5 | -7
O=C(O)c1cc2nccc(-c3ccco3)n2n1 | 14 | 5 | 1 | 4 | 3 | 39*
COc1ccc(NS(=O)(=O)c2ccc(Oc3cccc(C(=O)O)c3)cc2)cc1 | . | 3 | . | 2 | . | 2
O=c1cc(-c2ccc(O)c(O)c2)oc2cc(O[C@@H]3O[C@H](CO)[C@@H](O)[C@H](O)[C@H]3O)cc(O)c12 | . | 20 | -2 | . | -4 | -12
C[C@@H]1CN([C@H](C)CO)C(=O)c2cc(NC(=O)Nc3cccc4ccccc34)ccc2O[C@H]1CN(C)C(=O)Nc1ccc(C(F)(F)F)cc1 | 2[16.7 µM] | . | 103* | -2 | 4 | .
COc1ccc(S(=O)(=O)Nc2ccc3c(c2)C(=O)N([C@@H](C)CO)C[C@H](C)[C@@H](CN(C)S(=O)(=O)c2cccs2)OCCCC[C@H](C)O3)cc1 | 14[16.7 µM] | . | 1 | 2 | -1 | .
SMILES | miR-122 sensor | PDI inh | Cneo AK release | ERp5 inh | PglD DTNB | PvdQ inh
C/C(=N\NC(=O)c1cccc(S(=O)(=O)Nc2cccc(Cl)c2)c1)c1cccs1 | 148* | -3 | -1 | 3 | 4 | -10
COc1ccc(Cl)cc1NS(=O)(=O)c1cc(Cl)ccc1OC | 255* | 3 | . | 4 | 1 | 5
COc1ccc(-c2cc(=O)c3ccccc3s2)cc1 | 10 | 0 | -14 | -2 | -2 | 41*
O=C(/C=C/c1ccc2c(c1)OCO2)c1ccc(O)cc1O | 13 | 73* | -8 | 5 | -1 | 1
CC=Cc1ccc2n(c1=O)C[C@H]1[C@H](CO)[C@@H](C(=O)N3CCc4ccccc4C3)N(C(=O)C3CC3)[C@@H]21 (mixture of isomers) | . | . | 90* | -3 | 3 | .
CO[C@H]1CN(C)C(=O)c2cc(NC(=O)CC(F)(F)F)ccc2OC[C@H](C)N(C(=O)C2CC2)C[C@@H]1C | . | . | . | 42* | . | .
Fc1cccc(CCN2C(=S)NC[C@@H]2Cc2ccccc2)c1 | . | 3 | 142* | 8 | -2 | -10
COc1ccc(S(=O)(=O)Nc2ccccc2OC)cc1C | 18 | -2 | -1 | . | 3 | -10
CN1CCN(C(=O)C[C@H]2CC[C@H](NC(=O)c3ccc4c(c3)OCO4)[C@H](CO)O2)CC1 | -9[16.7 µM] | . | -21 | 2 | -6 | .
COc1ccccc1NC(=O)N[C@H]1CC[C@@H](CC(=O)N[C@H](C)c2ccccc2)O[C@@H]1CO | . | . | -14 | 11 | -5 | .
CO[C@@H]1CN(C)C(=O)c2ccc(NS(=O)(=O)CC(F)(F)F)cc2OC[C@H](C)N(Cc2cccnc2)C[C@H]1C | . | . | 1 | 16 | 0 | .
CC(C)N1C(=O)CCC1C(=O)N1CCCc2ccccc21 (configuration not stated) | -3 | 3 | 3 | . | 25* | 8
